The target of assay [1] is T1, human DAT (Homo sapiens, UniProt Q01959). As to the kind of experiment: [3H]DA uptake inhibition, HEK-293 cells expressing human DAT. It is filed as cell-based. As to conditions: for Increase in potency for inhibition of DA uptake: relative to (S,S)-5a.
Assay [2] relates to nicotine-induced CPP. As to the kind of experiment: Blockade of nicotine-induced conditioned place preference. It counts as in vivo, mice. The settings on record: for AD50 CPP: mice, blockade of nicotine-induced CPP.
Assay [3] addresses α1*-nAChR (muscle-type α1β1γδ-nAChR) (Homo sapiens, UniProt P02708+P07510+P11230+Q07001). As to the kind of experiment: 86Rb+ efflux assay of nAChR function. It counts as cell-based.
For the next assay, the target named is human NET (Homo sapiens, UniProt P23975). As to the kind of experiment: [3H]NE uptake inhibition, HEK-293 cells expressing human NET. It counts as cell-based.
In a further assay the target is α4β2-nAChR (Homo sapiens, UniProt P17787+P43681). As to the kind of experiment: 86Rb+ efflux assay of nAChR function. It is filed as cell-based.
The target of a further assay is α3β4*-nAChR (Homo sapiens, UniProt P30926+P32297). The assay is described as follows: 86Rb+ efflux assay of nAChR function. It is filed as cell-based.
The subject of assay [4] is nicotine-induced antinociception (hot-plate). As to the kind of experiment: Blockade of nicotine-induced antinociception, hot-plate test. It is filed as in vivo, mice. The settings on record: for ED50: Mus musculus, read-out: AD50 Hot-plate. The method, boiled down: (§1)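 Male ICR mice (20–25 g) were given the test compound to block the acute effects of nicotine. Dose-response curves used at least four doses of test compound, with at least eight mice per dose group. Results are AD50 (mg/kg) with confidence limits, or % effect at the highest dose tested.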
(Thermal pain tests record how soon the animal reacts.)

Assay [5] relates to nicotine-induced hypothermia. The assay is described as follows: Blockade of nicotine-induced hypothermia. It is filed as in vivo, mice. The settings on record: for ED50: Mus musculus, read-out: AD50 Hypothermia. An outline of the steps:
as §1

For assay [6], the system named is nicotine-induced locomotor depression. As to the kind of experiment: Blockade of nicotine-induced locomotor depression. It counts as in vivo, mice. The settings on record: for ED50: Mus musculus, read-out: AD50 Locomotion; for AD50 Locomotion: mice, antagonism of acute nicotine, parentheses: confidence limits. An outline of the steps: as §1
In assay [7] the test system is nicotine-induced antinociception (tail-flick). As to the kind of experiment: Blockade of nicotine-induced antinociception, tail-flick test. It is filed as in vivo, mice. As to conditions: for ED50: Mus musculus, read-out: AD50 Tail-flick; for More potent in the tail-flick test: relative to (S,S)-4a; for AD50 Tail-flick: mice, antagonism of acute nicotine, parentheses: confidence limits. The method, boiled down: as §1

The target in a further assay is α4β4-nAChR (Homo sapiens, UniProt P30926+P43681). As to the kind of experiment: 86Rb+ efflux assay of nAChR function. It is filed as cell-based.
The subject of assay [8] is nicotine-induced antinociception (tail-flick). As to conditions: mice, antagonism of acute nicotine; parentheses: confidence limits; cited from earlier work.
Assay [9] concerns nicotine-induced antinociception (hot-plate). The settings on record: mice, antagonism of acute nicotine; parentheses: confidence limits; cited from earlier work.
Assay [10] has as its system nicotine-induced locomotor depression. The settings on record: mice, antagonism of acute nicotine; parentheses: confidence limits; cited from earlier work.
The test system of assay [11] is nicotine-induced CPP. The settings on record: mice, blockade of nicotine-induced CPP; cited from earlier work.
The target of another assay is human SERT (Homo sapiens, UniProt P31645). The assay is described as follows: [3H]5HT uptake inhibition, HEK-293 cells expressing human SERT. It counts as cell-based. The settings on record: relative to (S,S)-5a.
In assay [12] the test system is nicotine-induced hypothermia. As to conditions: mice, antagonism of acute nicotine; parentheses: confidence limits; cited from earlier work.
The target of assay [13] is T1, human DAT. The settings on record: HEK-293 cells, mean ± standard error; cited from earlier work.
The mark [14] stands for this setting: mice, antagonism of acute nicotine, parentheses: confidence limits.

Structures are written as SMILES. Where two headings read alike, the source gives them in different places.

Broadly, the IC50 is the concentration at which inhibition is half-maximal.

Sequence of human NET (P23975 whole entry): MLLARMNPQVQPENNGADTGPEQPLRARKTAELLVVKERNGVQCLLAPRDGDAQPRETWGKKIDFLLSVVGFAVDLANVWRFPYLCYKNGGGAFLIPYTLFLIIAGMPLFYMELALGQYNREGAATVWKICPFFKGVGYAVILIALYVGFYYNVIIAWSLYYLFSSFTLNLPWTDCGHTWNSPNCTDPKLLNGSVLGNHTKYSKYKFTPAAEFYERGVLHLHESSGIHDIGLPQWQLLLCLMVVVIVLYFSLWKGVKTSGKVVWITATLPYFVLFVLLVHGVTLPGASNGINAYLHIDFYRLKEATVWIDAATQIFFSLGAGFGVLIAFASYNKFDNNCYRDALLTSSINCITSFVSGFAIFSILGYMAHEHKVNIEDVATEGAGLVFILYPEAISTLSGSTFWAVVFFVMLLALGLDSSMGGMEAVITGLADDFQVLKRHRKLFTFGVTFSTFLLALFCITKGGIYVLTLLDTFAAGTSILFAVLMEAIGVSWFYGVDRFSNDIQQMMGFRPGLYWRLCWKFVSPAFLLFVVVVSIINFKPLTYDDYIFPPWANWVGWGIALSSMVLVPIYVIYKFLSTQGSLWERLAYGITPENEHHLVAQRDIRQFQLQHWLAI
Sequence of α3β4*-nAChR (P32297 32-505): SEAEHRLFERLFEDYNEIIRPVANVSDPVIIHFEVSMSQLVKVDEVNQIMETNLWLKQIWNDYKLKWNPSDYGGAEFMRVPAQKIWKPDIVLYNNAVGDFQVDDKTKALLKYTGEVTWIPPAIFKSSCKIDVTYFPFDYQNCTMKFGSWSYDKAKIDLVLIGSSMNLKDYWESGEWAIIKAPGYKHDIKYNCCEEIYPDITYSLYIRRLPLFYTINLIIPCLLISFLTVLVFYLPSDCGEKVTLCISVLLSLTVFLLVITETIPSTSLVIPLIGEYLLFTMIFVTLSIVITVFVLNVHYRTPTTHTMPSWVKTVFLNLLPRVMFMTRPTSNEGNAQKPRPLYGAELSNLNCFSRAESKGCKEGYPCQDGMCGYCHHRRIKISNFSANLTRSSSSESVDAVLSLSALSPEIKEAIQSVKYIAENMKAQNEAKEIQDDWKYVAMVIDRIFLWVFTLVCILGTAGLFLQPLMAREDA
Sequence of α3β4*-nAChR (P30926 22-498): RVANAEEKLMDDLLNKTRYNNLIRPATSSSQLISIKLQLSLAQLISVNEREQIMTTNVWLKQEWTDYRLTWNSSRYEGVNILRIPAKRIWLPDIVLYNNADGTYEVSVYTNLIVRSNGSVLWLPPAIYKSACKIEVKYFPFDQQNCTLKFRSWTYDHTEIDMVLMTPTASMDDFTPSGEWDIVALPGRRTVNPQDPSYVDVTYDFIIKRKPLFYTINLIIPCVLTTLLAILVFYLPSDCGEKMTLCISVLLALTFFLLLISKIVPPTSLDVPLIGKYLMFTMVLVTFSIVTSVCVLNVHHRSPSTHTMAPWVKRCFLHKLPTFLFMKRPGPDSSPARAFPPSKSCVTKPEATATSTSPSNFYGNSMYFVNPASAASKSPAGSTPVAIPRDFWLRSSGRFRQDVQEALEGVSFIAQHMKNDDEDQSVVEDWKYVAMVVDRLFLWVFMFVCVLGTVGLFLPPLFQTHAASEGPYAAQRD
Sequence of α1*-nAChR (muscle-type α1β1γδ-nAChR) (P02708 21-457): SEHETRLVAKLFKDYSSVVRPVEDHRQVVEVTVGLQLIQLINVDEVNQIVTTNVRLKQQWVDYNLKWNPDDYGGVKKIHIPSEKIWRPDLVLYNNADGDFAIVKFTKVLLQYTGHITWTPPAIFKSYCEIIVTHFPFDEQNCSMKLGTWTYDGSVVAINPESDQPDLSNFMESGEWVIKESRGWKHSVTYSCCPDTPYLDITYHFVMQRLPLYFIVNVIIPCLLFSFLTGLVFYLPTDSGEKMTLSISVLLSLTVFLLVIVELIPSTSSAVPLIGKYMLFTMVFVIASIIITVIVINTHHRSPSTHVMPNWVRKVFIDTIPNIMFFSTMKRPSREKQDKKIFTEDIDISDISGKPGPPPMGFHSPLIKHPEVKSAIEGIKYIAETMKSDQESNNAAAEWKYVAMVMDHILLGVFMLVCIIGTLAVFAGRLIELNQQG
Sequence of α1*-nAChR (muscle-type α1β1γδ-nAChR) (P11230 24-501): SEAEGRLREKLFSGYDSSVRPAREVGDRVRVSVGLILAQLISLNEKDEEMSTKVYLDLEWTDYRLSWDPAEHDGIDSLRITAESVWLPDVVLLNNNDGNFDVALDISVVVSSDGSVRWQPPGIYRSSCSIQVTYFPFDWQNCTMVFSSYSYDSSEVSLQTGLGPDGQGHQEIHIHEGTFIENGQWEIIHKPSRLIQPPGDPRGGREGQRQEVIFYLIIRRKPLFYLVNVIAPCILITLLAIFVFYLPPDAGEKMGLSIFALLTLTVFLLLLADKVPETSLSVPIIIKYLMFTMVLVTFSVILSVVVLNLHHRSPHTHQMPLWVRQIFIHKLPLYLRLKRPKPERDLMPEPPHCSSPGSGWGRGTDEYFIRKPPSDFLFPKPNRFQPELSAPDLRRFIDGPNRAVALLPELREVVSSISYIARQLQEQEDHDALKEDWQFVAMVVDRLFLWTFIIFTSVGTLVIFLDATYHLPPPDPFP
Sequence of α1*-nAChR (muscle-type α1β1γδ-nAChR) (P07510 23-517): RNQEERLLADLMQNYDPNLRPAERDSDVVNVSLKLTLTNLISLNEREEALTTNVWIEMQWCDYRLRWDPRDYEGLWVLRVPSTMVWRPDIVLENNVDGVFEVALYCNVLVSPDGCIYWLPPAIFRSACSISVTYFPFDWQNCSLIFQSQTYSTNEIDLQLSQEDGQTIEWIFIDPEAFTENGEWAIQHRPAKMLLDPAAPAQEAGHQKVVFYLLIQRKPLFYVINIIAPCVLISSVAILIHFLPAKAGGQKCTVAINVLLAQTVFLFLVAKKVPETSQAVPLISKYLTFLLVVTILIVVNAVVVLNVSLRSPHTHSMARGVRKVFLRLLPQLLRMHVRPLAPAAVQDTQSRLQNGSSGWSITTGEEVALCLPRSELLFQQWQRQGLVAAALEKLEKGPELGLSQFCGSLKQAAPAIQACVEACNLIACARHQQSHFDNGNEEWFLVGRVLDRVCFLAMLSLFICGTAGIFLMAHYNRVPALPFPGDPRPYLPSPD
Sequence of α1*-nAChR (muscle-type α1β1γδ-nAChR) (Q07001 22-517): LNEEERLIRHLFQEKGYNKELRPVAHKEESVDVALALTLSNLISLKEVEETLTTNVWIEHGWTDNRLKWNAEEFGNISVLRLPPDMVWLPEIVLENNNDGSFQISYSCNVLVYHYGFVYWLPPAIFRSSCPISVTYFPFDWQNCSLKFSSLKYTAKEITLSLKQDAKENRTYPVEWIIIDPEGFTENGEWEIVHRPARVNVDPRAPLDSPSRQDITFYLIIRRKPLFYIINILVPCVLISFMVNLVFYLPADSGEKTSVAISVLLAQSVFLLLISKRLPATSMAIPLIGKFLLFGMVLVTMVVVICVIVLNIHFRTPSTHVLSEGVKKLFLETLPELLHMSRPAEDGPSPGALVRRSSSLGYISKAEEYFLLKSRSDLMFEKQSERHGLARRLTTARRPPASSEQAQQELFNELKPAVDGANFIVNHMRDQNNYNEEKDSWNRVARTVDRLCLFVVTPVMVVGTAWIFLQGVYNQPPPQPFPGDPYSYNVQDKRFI
Sequence of α4β2-nAChR (P43681 29-627 limits assumed): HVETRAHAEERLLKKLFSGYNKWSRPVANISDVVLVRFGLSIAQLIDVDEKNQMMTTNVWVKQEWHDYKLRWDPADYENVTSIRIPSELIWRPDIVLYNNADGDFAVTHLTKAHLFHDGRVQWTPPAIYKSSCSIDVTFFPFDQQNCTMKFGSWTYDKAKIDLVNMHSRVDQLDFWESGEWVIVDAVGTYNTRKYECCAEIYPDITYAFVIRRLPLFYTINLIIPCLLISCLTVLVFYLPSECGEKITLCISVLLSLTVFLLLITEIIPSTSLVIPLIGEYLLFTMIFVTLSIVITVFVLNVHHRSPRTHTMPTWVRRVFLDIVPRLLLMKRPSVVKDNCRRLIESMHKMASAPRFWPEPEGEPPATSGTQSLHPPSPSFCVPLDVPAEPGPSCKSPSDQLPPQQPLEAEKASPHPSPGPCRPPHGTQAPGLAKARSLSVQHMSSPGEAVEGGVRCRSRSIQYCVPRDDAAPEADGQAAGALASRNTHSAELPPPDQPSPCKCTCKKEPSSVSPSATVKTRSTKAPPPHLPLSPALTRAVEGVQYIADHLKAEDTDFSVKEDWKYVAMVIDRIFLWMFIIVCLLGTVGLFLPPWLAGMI
Sequence of α4β2-nAChR (P17787 26-502): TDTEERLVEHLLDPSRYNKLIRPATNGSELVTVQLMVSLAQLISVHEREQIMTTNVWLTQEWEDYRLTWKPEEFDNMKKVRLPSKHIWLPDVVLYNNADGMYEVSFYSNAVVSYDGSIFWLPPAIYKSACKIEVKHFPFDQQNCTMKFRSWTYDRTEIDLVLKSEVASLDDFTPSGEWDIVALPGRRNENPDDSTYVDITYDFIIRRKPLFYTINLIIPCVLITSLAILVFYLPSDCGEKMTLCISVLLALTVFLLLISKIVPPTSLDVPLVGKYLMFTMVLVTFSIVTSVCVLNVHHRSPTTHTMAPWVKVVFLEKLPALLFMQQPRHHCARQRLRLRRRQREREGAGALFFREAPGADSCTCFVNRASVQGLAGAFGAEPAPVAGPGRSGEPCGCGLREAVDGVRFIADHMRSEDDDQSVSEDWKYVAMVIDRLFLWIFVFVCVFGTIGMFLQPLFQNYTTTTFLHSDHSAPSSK
Sequence of α4β4-nAChR (P43681 29-627 limits assumed): as the sequence (P43681 29-627 limits assumed) above
Sequence of α4β4-nAChR (P30926 22-498): as the sequence (P30926 22-498) above

As to `CCCN1[C@@H](C)[C@H](c2cccc(Cl)c2)OCC1(C)C` [(S,S)-5f, (S,S)-2-(3'-Chlorophenyl)-3,5,5-trimethyl-4-propylmorpholine], the IC50 against human DAT [1] was 0.061 ± 0.02 µM; in [3], 5.5 µM; on human NET it was 0.013 ± 0.0036 µM; against α4β2-nAChR it was 12 µM; against α3β4*-nAChR it was 0.98 µM; against α4β4-nAChR, 5.8 µM. Besides, the “AD50 CPP” value with nicotine-induced CPP [2] is on record as 0.03 mg/kg. Besides, the ED50 in [4] is over 20 mg/kg; in assay [5], over 20 mg/kg; in assay [6] it was over 20 mg/kg; in [7], 0.056 mg/kg.

Consider `C[C@@H]1NC(C)(C)CO[C@H]1c1cccc(Br)c1` [(S,S)-5c, (S,S)-2-(3'-Bromophenyl)-3,5,5-trimethylmorpholine], for which the IC50 at human DAT [1] turned out to be 0.044 ± 0.003 µM; in [3], 7.3 µM; against human NET, 0.15 ± 0.02 µM; against α4β2-nAChR it was 12 µM; against α3β4*-nAChR it was 1.4 µM; against α4β4-nAChR, 11 µM. The “Increase in potency for inhibition of DA uptake” value on human DAT [1] was found to be 5 fold. Also, the “More potent at α3β4*-nAChR” value at α3β4*-nAChR (relative to (S,S)-5a) was ~ 2 fold. Moreover, the results for the ED50 in [4], in [5] and in assay [7] were over 20 mg/kg, over 20 mg/kg and 0.006 mg/kg, respectively. The “AD50 Locomotion” value in [6] is listed as 2.1 (0.9–4.8) mg/kg. Further, in assay [7], the “More potent in the tail-flick test” value is ~ 33 times.

For the compound `C[C@@H]1NC(C)(C)CO[C@@]1(O)c1cccc(Cl)c1` [(S,S)-4a, (S,S)-2-(3'-chlorophenyl)-3,5,5-trimethylmorpholine-2-ol], the “AD50 Tail-flick” value in assay [8] is recorded as 0.2 (0.06–0.7) mg/kg. Besides, the “AD50 Hot-plate” value in assay [9] was 1.0 (0.2–2.2) mg/kg. Besides, the “AD50 Locomotion” value in [10] is 0.9 (0.2–5.7) mg/kg. For the same compound, at α4β2-nAChR (relative to (R,R)-4a), the “Potency as functional antagonist of α4β2-nAChR, higher than” value is ~ 10 fold. The “AD50 CPP” value in the assay with nicotine-induced CPP [11] is on record as 0.1 mg/kg.

For the compound `C[C@H]1[C@H](c2cccc(Cl)c2)OCC(C)(C)N1C` [(S,S)-5d, (S,S)-2-(3'-Chlorophenyl)-3,4,5,5-tetramethylmorpholine], the IC50 against human DAT [1] is 0.23 ± 0.06 µM; in assay [3] it was 21 µM; on human NET it was 0.17 ± 0.02 µM; against α4β2-nAChR it was 16 µM; against α3β4*-nAChR, 2.8 µM; at α4β4-nAChR it was 23 µM. Moreover, the ED50 in [4] was over 20 mg/kg; in assay [5] it was over 20 mg/kg; in [6], 3.8 mg/kg; in [7] it was 0.13 mg/kg.

Consider `C[C@@H]1NC(C)(C)CO[C@H]1c1cccc(F)c1` [(S,S)-5b, (S,S)-2-(3’-Fluorophenyl)-3,5,5-trimethylmorpholine], for which the 50% inhibitory concentration (IC50) against human DAT [1] is 0.061 ± 0.02 µM; in assay [3] it was 34 µM; against human NET, 0.032 ± 0.003 µM; on α4β2-nAChR, 23 µM; against α3β4*-nAChR it was 5.6 µM; on α4β4-nAChR it was 55 µM. The “More potent as DA uptake inhibitor” value on human DAT [1] (compared to (S,S)-4a) came to 10 fold. Also, on human DAT [1], the “Increase in potency for inhibition of DA uptake” value came out at 3.7 fold. At human SERT, the “Decrease in potency for inhibition of 5HT uptake” value is 12 fold. In addition, the “More potent as NE uptake inhibitor” value at human NET (compared to (S,S)-4a) came out at 5.6 fold. Besides, the “Increase in potency for inhibition of NE uptake” value on human NET (relative to (S,S)-5a) is 3.2 fold. The ED50 is over 20 mg/kg in [4], over 20 mg/kg in assay [5], 4.7 mg/kg in [6] and 0.02 mg/kg in assay [7].

Take `CCN1[C@@H](C)[C@H](c2cccc(Cl)c2)OCC1(C)C` [(S,S)-5e, (S,S)-2-(3'-Chlorophenyl)-4-ethyl-3,5,5-trimethylmorpholine]: the IC50 on human DAT [1] was 0.044 ± 0.009 µM; in assay [3], 14 µM; at human NET, 0.024 ± 0.008 µM; against α4β2-nAChR it was 7.2 µM; against α3β4*-nAChR, 0.79 µM; on α4β4-nAChR it was 6.4 µM. Moreover, in the assay on nicotine-induced CPP [2], the “AD50 CPP” value was 0.025 mg/kg. Besides, in the assay with nicotine-induced CPP [2] (relative to (S,S)-4a), the “More potent in blocking nicotine-induced CPP” value was 4 fold. Also, the ED50 in assay [4] was over 20 mg/kg; in [5], over 20 mg/kg; in assay [6] it was over 20 mg/kg; in assay [7], 0.029 mg/kg.

Consider `CC(NC(C)(C)C)C(=O)c1cccc(Cl)c1` (stereo not drawn) [compound 2, bupropion], for which, in assay [12], the “AD50 Hypothermia” value is 9.2 (4–23) mg/kg. Further, the “AD50 Hot-plate” value in assay [9] is 15 (6–19) mg/kg. For the same compound, the “AD50 Locomotion” value in [10] was 4.9 (0.9–46) mg/kg. For the same compound, the “AD50 CPP” value in the assay on nicotine-induced CPP [11] is reported as 0.35 mg/kg.

Regarding `CCC[C@@H]1NC(C)(C)CO[C@H]1c1cccc(Cl)c1` [(S,S)-5h, (S,S)-2-(3'-Chlorophenyl)-5,5-dimethyl-3-propylmorpholine], the IC50 came to 0.006 ± 0.001 µM on human DAT [1]; 5 µM in assay [3]; 0.009 ± 0.002 µM against human NET; 9.5 µM at α4β2-nAChR; 3.1 µM at α3β4*-nAChR; 8 µM against α4β4-nAChR. The ED50 is over 20 mg/kg in [4], over 20 mg/kg in [5], 0.49 mg/kg in assay [6] and 0.017 mg/kg in assay [7]. In assay [6], the “AD50 Locomotion” value is recorded as 0.49(0.3–6.6) mg/kg. Moreover, in assay [7], the “AD50 Tail-flick” value is on record as 0.017 (0.002–0.15) mg/kg.

As for `C[C@H]1NC(C)(C)CO[C@@H]1c1cccc(Cl)c1` [(R,R)-5a, (R,R)-2-(3'-Chlorophenyl)-3,5,5-trimethylmorpholine], the IC50 in assay [3] worked out at 9.4 µM. Also, the ED50 in [4] was 3.9 mg/kg; in assay [5] it was over 20 mg/kg; in assay [6], over 20 mg/kg; in [7], 1.26 mg/kg.

As to `CC[C@@H]1NC(C)(C)CO[C@H]1c1cccc(Cl)c1` [(S,S)-5g, (S,S)-2-(3'-Chlorophenyl)-3-ethyl-5,5-dimethylmorpholine], the IC50 came out at 0.023 ± 0.005 µM against human DAT [1]; 13 µM in assay [3]; 0.019 ± 0.003 µM against human NET; 14 µM on α4β2-nAChR; 5.6 µM against α3β4*-nAChR; 15 µM against α4β4-nAChR. The ED50 was 9.6 mg/kg in [4], 2.5 mg/kg in assay [5], 2.7 mg/kg in [6] and 0.018 mg/kg in [7]. Moreover, the “AD50 Tail-flick” value in assay [7] is 0.018 (0.009–0.03) mg/kg.

Consider `C[C@@H]1NC(C)(C)CO[C@H]1c1cccc(Cl)c1` [(S,S)-5a, (S,S)-2-(3'-Chlorophenyl)-3,5,5-trimethylmorpholine], for which the ED50 in [4] is over 20 mg/kg; in [5] it was over 20 mg/kg; in [6], over 20 mg/kg; in [7] it was 0.036 mg/kg. The “AD50 Hot-plate” value in assay [4] (setting [14]) is “inactive”. Also, the “AD50 Hypothermia” value in [5] (setting [14]) is “inactive”. For the same compound, the “AD50 Tail-flick” value in assay [7] is given as 0.036 (0.012–0.1) mg/kg. In assay [7], the “More potent in the tail-flick test” value was determined as 5.5 times.

As for `C[C@H]1NC(C)(C)CO[C@]1(O)c1cccc(Cl)c1` [(R,R)-4a, (R,R)-2-(3'-chlorophenyl)-3,5,5-trimethylmorpholine-2-ol], in assay [12], the “AD50 Hypothermia” value is “IA (IA = AD50 > 20 mg/kg)”. Further, the “AD50 Tail-flick” value in [8] is given as 2.5 (1.2–3.6) mg/kg. For the same compound, in [9], the “AD50 Hot-plate” value is 10.3 (5.7–17.1) mg/kg. In addition, in assay [10], the “AD50 Locomotion” value is “IA (IA = AD50 > 20 mg/kg)”. For the same compound, the “Monoamine Uptake Inhibition IC50 [3H]DA” value at human DAT [13] is “inactive”.
